{"source": "paper PMC5689068", "about": "(ACS chemical neuroscience, 2016)", "key": {"[1]": {"molecular_target": "BK receptors", "assay": "Radioligand competition binding assay with [3H]BK in rat brain membranes", "conditions": "pH 6.8, rat brain membranes, 1 nM [3H]BK; for IC50: read-out: IC50, BK receptors, [3H]BK"}, "[2]": {"assay": "In vitro stability in rat plasma", "assay_type": "in vitro ADME", "conditions": "for half-life: plasma, t1/2 in rat plasma, 37 °C"}, "[3]": {"assay": "In vitro stability in human plasma", "assay_type": "in vitro ADME", "summary_of_the_method": "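Test compound stock (50 mg/mL in water) was diluted 5-fold into lithium-heparin human plasma and incubated at 37 °C. Samples were taken at 1, 2, 4, 6, 12 and 24 h, quenched with EtOH and centrifuged. Supernatant was run on C-18 RP-HPLC (10–90% acetonitrile, 40 min). t1/2 = 0.693/b, where b is the slope of ln(fraction parent remaining) versus time. Three independent experiments.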"}, "[4]": {"system": "naïve rats", "assay": "von Frey filament and Infra-Red tests in naïve rats", "assay_type": "in vivo, rat", "summary_of_the_method": "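Nonfasted male Sprague-Dawley rats (250–300 g) carried i.th. catheters placed through the atlanto-occipital membrane to lumbar level under ketamine/xylazine (80/12 mg/kg i.p.). Naïve rats received Dyn A-(2–13) with or without test compound (3 nmol/5 µL i.th.). Tests were run every 20 min up to 120 min. Infrared paw withdrawal latency was calibrated to ~20 s on the uninjured paw; von Frey thresholds used the up-down/Dixon method. One-way ANOVA, p ≤ 0.05.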"}, "[5]": {"system": "SNL rats", "assay": "Hypersensitivity tests in L5/L6 spinal nerve ligation", "assay_type": "in vivo, rat", "conditions": "i.th.", "summary_of_the_method": "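L5/L6 spinal nerve-ligated male Sprague-Dawley rats (250–300 g, nonfasted) with lumbar-level i.th. catheters received test compound or vehicle at 3 nmol/5 µL i.th. Tactile paw withdrawal thresholds were measured against baseline and post-SNL values with von Frey filaments (up-down method, Dixon analysis) every 20 min up to 120 min after injection. One-way ANOVA, significance at p ≤ 0.05.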"}, "[6]": {"assay": "Rat plasma stability of 1 with or without protease inhibitors", "assay_type": "in vitro ADME", "conditions": "t1/2, rat plasma, calculated after a 4 h incubation", "summary_of_the_method": "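Test compound was added to rat plasma together with one protease inhibitor (60 nM bestatin, 100 µM chymostatin, 1 mM PMSF, 10 µM captopril or 1 mM EDTA), with all five combined, or with none. Incubation was at 37 °C after 5-fold dilution of the stock. Parent remaining was measured by RP-HPLC after EtOH quench. t1/2 was calculated after 4 h incubation as 0.693/slope of ln(fraction remaining) versus time.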"}, "[7]": {"system": "naïve rats", "conditions": "naïve animals, i.th.; cited from earlier work"}, "[8]": {"system": "SNL rats", "conditions": "nerve-injured animals (L5/L6 SNL), i.th., dose-dependent; cited from earlier work"}, "[9]": {"conditions": "i.th. co-administration 3 nmol/5 μL with Dyn A-(2–13) 3 nmol"}}}
{"smiles": "CC[C@H](C)[C@H](NC(=O)[C@H](CCCNC(=N)N)NC(=O)[C@@H](CC(C)C)NC(=O)[C@@H](N)Cc1ccccc1)C(=O)N[C@@H](CCCNC(=N)N)C(=O)N1CCC[C@H]1C(=O)N[C@@H](CCCCN)C(=O)O", "note": "[compound 16, H-Phe-D-Leu-Arg-Ile-Arg-Pro-Lys-OH]", "values": [{"measurement": "log[IC50], BK receptors, [3H]BK", "setting": "[1]", "result": "−6.90 ± 0.23"}, {"measurement": "IC50", "setting": "[1]", "result": 130, "unit": "nM"}, {"measurement": "increase in stability in plasma compared to that of 1", "setting": "[2]", "result": 229, "unit": "fold"}, {"measurement": "Intact (%)", "setting": "[2]; rat plasma, after a 24 h incubation", "result": "more than 95%"}, {"measurement": "half-life", "setting": "[2]; rat, calculated from a 5 day stability test", "result": 6.67, "unit": "days"}, {"measurement": "remaining at 24 h, 10 mg/mL", "setting": "[2]; rat, rat plasma", "result": "99 ± 9", "unit": "%"}, {"measurement": "remaining at 120 h, 10 mg/mL", "setting": "[2]; rat, rat plasma", "result": 66, "unit": "%"}, {"measurement": "Intact (%)", "setting": "[3]; human plasma, after a 24 h incubation", "result": "more than 95%"}, {"measurement": "remaining at 24 h, 10 mg/mL", "setting": "[3]; human, human plasma", "result": "99 ± 10", "unit": "%"}, {"measurement": "Dyn A-(2–13)-induced tactile hypersensitivity (von Frey filament test)", "setting": "[4]; [9]", "result": "blocked"}, {"measurement": "Dyn A-(2–13)-induced thermal hypersensitivity (Infra-Red test)", "setting": "[4]; [9]", "result": "blocked"}, {"measurement": "time of maximal paw withdrawal threshold and latency after injection", "setting": "[4]; i.th., 3 nmol/5 μL", "result": 40, "unit": "min"}, {"measurement": "nerve injury-related tactile hypersensitivity", "setting": "[5]", "result": "modulated"}]}
{"smiles": "CC[C@H](C)[C@H](NC(=O)[C@H](CCCNC(=N)N)NC(=O)[C@H](CC(C)C)NC(=O)[C@@H](N)Cc1ccccc1)C(=O)N[C@@H](CCCNC(=N)N)C(=O)N1CCC[C@H]1C(=O)N[C@@H](CCCCN)C(=O)O", "note": "[compound 1, H-Phe-Leu-Arg-Ile-Arg-Pro-Lys-OH]", "values": [{"measurement": "log[IC50], BK receptors, [3H]BK", "setting": "[1]", "result": "−6.83 ± 0.09"}, {"measurement": "IC50", "setting": "[1]", "result": 150, "unit": "nM"}, {"measurement": "time to complete degradation", "setting": "[2]; rat plasma incubation", "result": "≤ 4", "unit": "h"}, {"measurement": "half-life", "setting": "[2]; rat, 24 h study", "result": "< 0.0417", "unit": "days"}, {"measurement": "remaining at 24 h, 10 mg/mL", "setting": "[2]; rat, rat plasma", "result": 0, "unit": "%"}, {"measurement": "time to degradation", "setting": "[3]; human plasma incubation", "result": "≤ 4", "unit": "h"}, {"measurement": "remaining at 24 h, 10 mg/mL", "setting": "[3]; human, human plasma", "result": 0, "unit": "%"}, {"measurement": "half-life", "setting": "[3]; human, plasma", "result": 144, "unit": "min"}, {"measurement": "half-life", "setting": "[6]; 60 nM bestatin", "result": 48, "unit": "min"}, {"measurement": "half-life", "setting": "[6]; 1 mM EDTA", "result": 48, "unit": "min"}, {"measurement": "half-life", "setting": "[6]; 1 mM PMSF", "result": 48, "unit": "min"}, {"measurement": "Dyn A-induced hyperalgesia and motor impairments", "setting": "[7]", "result": "block Dyn A-induced hyperalgesia and motor impairments"}, {"measurement": "thermal hyperalgesia and mechanical hypersensitivity", "setting": "[8]", "result": "reverse thermal hyperalgesia and mechanical hypersensitivity"}]}
